The results in this text go back to ChEMBL document CHEMBL1126645, “Nonsymmetrical bipiperidyls as inhibitors of vesicular acetylcholine storage” (J Med Chem, 1993).

pIC50: −log10 of the molar value.

In this experiment the target is T1, Vesicular acetylcholine transporter (Torpedo californica, UniProt P81721).
T1 sequence (P81721 whole entry): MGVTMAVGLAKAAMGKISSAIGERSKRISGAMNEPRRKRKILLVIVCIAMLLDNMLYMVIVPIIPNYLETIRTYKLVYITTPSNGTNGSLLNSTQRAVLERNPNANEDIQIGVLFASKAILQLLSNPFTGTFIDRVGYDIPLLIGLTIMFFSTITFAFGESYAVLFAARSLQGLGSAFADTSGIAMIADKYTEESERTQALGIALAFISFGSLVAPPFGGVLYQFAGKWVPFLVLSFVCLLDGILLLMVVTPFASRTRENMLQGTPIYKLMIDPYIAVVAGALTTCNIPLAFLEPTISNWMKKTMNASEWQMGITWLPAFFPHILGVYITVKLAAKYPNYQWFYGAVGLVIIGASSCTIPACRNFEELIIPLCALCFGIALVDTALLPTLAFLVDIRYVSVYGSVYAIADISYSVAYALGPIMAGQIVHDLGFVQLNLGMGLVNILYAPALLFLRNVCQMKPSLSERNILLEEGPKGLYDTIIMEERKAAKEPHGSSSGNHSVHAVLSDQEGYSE
Kind of experiment: Inhibition of [3H]- vesamicol binding to synaptic vesicles preparation from the electric organ of Torpedo californica. More on the design: species or system Tetronarce californica. In short, it runs like this: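 Run without ATP and without acetylcholine. Each drug concentration tested in duplicate, with variation below 5%. Other assay details follow an earlier published protocol.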
As to `O[C@@H]1CCN(Cc2ccccc2F)C[C@H]1N1CCC(c2ccccc2)CC1`, the negative-log IC50 (pIC50) (commonly the negative decadic logarithm of the IC50, by convention in mol/L) was 7.38.
For `O=[N+]([O-])c1ccc(N2CC[C@@H](O)[C@H](N3CCC(c4ccccc4)CC3)C2)cc1`, the pIC50 was 6.54.
In the case of `O=C(c1ccccc1)N1CC[C@@H](N2CCC(c3ccccc3)CC2)[C@H](O)C1` it was 5.72.
In the case of `O=C(c1ccccc1)N1CC[C@@H](O)[C@H](N2CCC(c3ccccc3)CC2)C1` it was 7.47; in that of `O[C@@H]1CNCC[C@H]1N1CCC(c2ccccc2)CC1`, 5.30; in that of `O[C@@H]1CCN(Cc2ccccc2)C[C@H]1N1CCC(c2ccccc2)CC1`, 7.52.
As to `O[C@@H]1CN(Cc2ccccc2Br)CC[C@H]1N1CCC(c2ccccc2)CC1`, the pIC50 was 7.26.
`O=C(c1ccc(I)cc1)N1CC[C@@H](O)[C@H](N2CCC(c3ccccc3)CC2)C1` showed a pIC50 of 7.66.
With `O=C(c1ccccc1I)N1CC[C@@H](O)[C@H](N2CCC(c3ccccc3)CC2)C1`, the pIC50 is 6.60.
The compound `Cc1ccc(CN2CC[C@@H](O)[C@H](N3CCC(c4ccccc4)CC3)C2)cc1` had a pIC50 of 7.62.
Consider `O=C(c1cccc(I)c1)N1CC[C@@H](O)[C@H](N2CCC(c3ccccc3)CC2)C1`, for which the pIC50 was 7.41.
In turn, `Cc1cccc(CN2CC[C@@H](O)[C@H](N3CCC(c4ccccc4)CC3)C2)c1` gave a pIC50 of 7.66.
Compound `Cc1ccccc1CN1CC[C@@H](O)[C@H](N2CCC(c3ccccc3)CC2)C1` gave a pIC50 of 7.60.
`O[C@@H]1CCN(Cc2cccc(Br)c2)C[C@H]1N1CCC(c2ccccc2)CC1`: the pIC50 was 7.68.
In turn, `O[C@@H]1CN(Cc2ccccc2)CC[C@H]1N1CCC(c2ccccc2)CC1` had a pIC50 of 7.08.
`O[C@@H]1CN(Cc2ccc(Br)cc2)CC[C@H]1N1CCC(c2ccccc2)CC1` had a pIC50 of 6.51.
`O[C@@H]1CCN(Cc2ccccc2Br)C[C@H]1N1CCC(c2ccccc2)CC1` showed a pIC50 of 7.66.
The compound `O[C@@H]1CCN(Cc2cccc(F)c2)C[C@H]1N1CCC(c2ccccc2)CC1` had a pIC50 of 7.51.
Turning to `O[C@@H]1CCN(Cc2cccc(I)c2)C[C@H]1N1CCC(c2ccccc2)CC1`, the pIC50 is 7.59.
Turning to `O[C@@H]1CCNC[C@H]1N1CCC(c2ccccc2)CC1`, the pIC50 was 5.54.
Turning to `O[C@@H]1CCN(Cc2ccc(F)cc2)C[C@H]1N1CCC(c2ccccc2)CC1`, the pIC50 was 7.85.
Regarding `O[C@@H]1CCN(Cc2ccc(Br)cc2)C[C@H]1N1CCC(c2ccccc2)CC1`, the pIC50 is 7.60.
